{
  "source": "ChEMBL document CHEMBL1124294",
  "about": "“Nonsteroidal antiandrogens. Synthesis and structure-activity relationships of 3-substituted derivatives of 2-hydroxypropionanilides” (1988)",
  "key": {"Rattus norvegicus [1]": {"organism": "Rattus norvegicus", "experiment": "Effective dose required to inhibit 50 percent of androgen hormone activity in intact rat", "format": "functional", "outline": "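Rats dosed with vehicle 0.5% polysorbate. Killed 24 h after the last dose; seminal vesicles dissected, blotted and weighed. Percent inhibition uses a cumulative castrate control group as the 100% effect. ED50 taken from dose-response curves.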"}, "Rattus norvegicus [2]": {"organism": "Rattus norvegicus", "experiment": "Agonist activity indicated by a statistically significant increase in ventral prostate gland weight compared, to control animals; NA means no statistically significant increase in ventral prostate weight compared to controls.", "format": "functional, organism-based", "outline": "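Male rats castrated at 24 days of age, groups of five. Killed 24 h after the final dose. Seminal vesicles and ventral prostate dissected, cleaned and weighed. Value is ventral prostate weight in mg, compared with castrated vehicle controls for statistical significance.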"}, "Rattus norvegicus [3]": {"tested_on": "Rattus norvegicus", "experiment": "Percent inhibition of androgen hormone activity in rat at 50 mg/kg", "format": "functional", "outline": "(§1)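 Rats dosed with vehicle 0.5% polysorbate. Killed 24 h after the last dose; seminal vesicles dissected, blotted and weighed. […] Percent inhibition uses a cumulative castrate control group as the 100% effect. ED50 taken from dose-response curves.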"}, "Rattus norvegicus [4]": {"tested_on": "Rattus norvegicus", "experiment": "Percent inhibition of androgen hormone in rat at 25 mg/kg", "format": "functional", "outline": "as §1"}, "Rattus norvegicus [5]": {"tested_on": "Rattus norvegicus", "experiment": "Percent inhibition of androgen hormone in rat at 50 mg/kg", "format": "functional", "outline": "as §1"}, "Rattus norvegicus [6]": {"tested_on": "Rattus norvegicus", "experiment": "Effect of compound on LH level on 14-day dosing in intact rats 25 mg/kg", "format": "functional"}, "Rattus norvegicus [7]": {"tested_on": "Rattus norvegicus", "experiment": "Effect of compound on LH level on 14-day dosing in intact rats; No statistically significant difference from control", "format": "functional, organism-based"}, "Rattus norvegicus [8]": {"tested_on": "Rattus norvegicus", "experiment": "Effect of compound on testosterone hormone level on 14-day dosing in intact rats at 25 mg/kg.", "format": "functional"}, "Rattus norvegicus [9]": {"tested_on": "Rattus norvegicus", "experiment": "Effect of compound on testosterone hormone level on 14-day dosing in intact rats; No statistically significant difference from controls", "format": "functional, organism-based"}, "Rattus norvegicus [10]": {"tested_on": "Rattus norvegicus", "experiment": "Effect of compound on LH level on 14-day dosing in intact rats", "format": "functional"}, "Rattus norvegicus [11]": {"tested_on": "Rattus norvegicus", "experiment": "Effect of compound on testosterone hormone level on 14-day dosing in intact rats", "format": "functional"}},
  "note": "Calls of active or inactive are those of the source. No cut-off for these calls is given here.",
  "data": [
    {"smiles": "CC(O)(CSc1ccc(F)cc1)C(=O)Nc1ccc(C#N)c(C(F)(F)F)c1", "note": "(centres undefined)", "values": [
      {"measurement": "ED50", "setting": "Rattus norvegicus [1]", "result": 0.5, "unit": "mg/kg"},
      {"measurement": "Weight", "setting": "Rattus norvegicus [2]", "result": "Not significant"}
    ]},
    {"smiles": "CC(O)(CSc1ccccc1)C(=O)Nc1ccc([N+](=O)[O-])cc1", "note": "(centres undefined)", "values": [
      {"measurement": "inhibition in vivo at 50 mg/kg", "setting": "Rattus norvegicus [3]", "result": 11, "unit": "%"}
    ]},
    {"smiles": "CC(O)(CSc1ccccc1)C(=O)Nc1ccc(Cl)c(Cl)c1", "note": "(centres undefined)", "values": [
      {"measurement": "inhibition in vivo at 25 mg/kg", "setting": "Rattus norvegicus [4]", "result": 44, "unit": "%"}
    ]},
    {"smiles": "CC(O)(CS(=O)(=O)c1ccc(F)cc1)C(=O)Nc1ccc([N+](=O)[O-])c(C(F)(F)F)c1", "note": "(centres undefined)", "values": [
      {"measurement": "ED50", "setting": "Rattus norvegicus [1]", "result": 0.4, "unit": "mg/kg"}
    ]},
    {"smiles": "CC(O)(CSc1ccccc1)C(=O)Nc1ccc(Cl)c([N+](=O)[O-])c1", "note": "(centres undefined)", "values": [
      {"measurement": "inhibition in vivo at 50 mg/kg", "setting": "Rattus norvegicus [5]", "result": 36, "unit": "%"},
      {"measurement": "Weight", "setting": "Rattus norvegicus [2]", "result": "Not significant"}
    ]},
    {"smiles": "CC(O)(CS(=O)(=O)c1ccc(F)cc1)C(=O)Nc1ccc(C#N)c(C(F)(F)F)c1", "note": "(centres undefined) [BICALUTAMIDE]", "values": [
      {"measurement": "ED50", "setting": "Rattus norvegicus [1]", "result": 0.5, "unit": "mg/kg"},
      {"measurement": "LH", "setting": "Rattus norvegicus [6]", "result": 1.04, "unit": "ng/mL"},
      {"measurement": "LH", "setting": "Rattus norvegicus [7]", "result": "inactive"},
      {"measurement": "Testosterone", "setting": "Rattus norvegicus [8]", "result": 3.97, "unit": "ng/mL"},
      {"measurement": "Testosterone", "setting": "Rattus norvegicus [9]", "result": "inactive"},
      {"measurement": "Weight", "setting": "Rattus norvegicus [2]", "result": "inactive"}
    ]},
    {"smiles": "CC(C)C(=O)Nc1ccc([N+](=O)[O-])c(C(F)(F)F)c1", "note": "[FLUTAMIDE]", "values": [
      {"measurement": "ED50", "setting": "Rattus norvegicus [1]", "result": 2, "unit": "mg/kg"},
      {"measurement": "LH", "setting": "Rattus norvegicus [10]", "result": "<0.01", "unit": "ng/mL"},
      {"measurement": "LH", "setting": "Rattus norvegicus [6]", "result": 9, "unit": "ng/mL"},
      {"measurement": "Testosterone", "setting": "Rattus norvegicus [11]", "result": "<0.01", "unit": "ng/mL"},
      {"measurement": "Testosterone", "setting": "Rattus norvegicus [8]", "result": 7.61, "unit": "ng/mL"},
      {"measurement": "Weight", "setting": "Rattus norvegicus [2]", "result": "inactive"}
    ]}
  ]
}
